Measured values gathered from unrelated publications.
Target: Protein-tyrosine kinase 6 (PTK6, Homo sapiens, UniProt Q13882)

effect on | method | concentration | remaining binding [%] | Compound
binding | – | 1 µM | 89 | F[C@@H]1CCN(c2nccc(-c3cnn4ncccc34)n2)C1
binding | competition with immobilised ligand | 0.1 µM | 62 | C[C@@H](c1ccc(-n2cnc3c(N)ncnc32)cc1)N1CCc2nn(C)c(Cc3ccccc3)c2C1=O
cell-free assay | competition with immobilised ligand | 1 µM | 100 | COc1cc(-c2cn(C3CCc4ccccc4N(CC(F)(F)F)C3=O)nn2)ccc1-n1ccc(C)n1 (stereo not drawn)
binding | – | 1 µM | 100 | C[C@H]1CCN(c2nccc(-c3cnn4ncccc34)n2)C1
cell-free assay | competition with immobilised ligand | 1 µM | 86 | CN(C)c1ncnc(-c2ccc3nc(Nc4cc(CN5CCN(C(=O)CC(F)(F)F)CC5)ccn4)[nH]c3c2)c1Cl
binding | competition with immobilised ligand | 1 µM | 100 | O=C(NCC1CCOCC1)c1n[nH]cc1NC(=O)c1c(F)cccc1F
cell-free assay | competition with immobilised ligand | 1 µM | 83 | C[C@H](c1ccc(F)cc1)N(Cc1cccc(C(=O)O)c1)C(=O)c1cnc2ccccc2c1
binding | – | 1 µM | 97 | CN(CCCC(F)(F)F)c1nccc(-c2cnn3ncccc23)n1
binding | competition with immobilised ligand | 1 µM | 79 | O=C(NCCCN1CCOCC1)c1ccc(Nc2nccc(-c3cc4ccccc4s3)n2)cc1
binding | – | 1 µM | 100 | CN(C)c1nccc(-c2cnn3ncccc23)n1
binding | competition with immobilised ligand | 1 µM | 100 | O=C(NCCCN1CCOCC1)c1ccc(Nc2ncc(Cl)c(-c3ccc(Cl)s3)n2)cc1
cell-free assay | competition with immobilised ligand | 1 µM | 100 | COc1cc(-c2cn(C3CCc4c(F)cccc4N(CC(F)(F)F)C3=O)nn2)ccc1-n1cnc(C)c1 (stereo not drawn)
binding | competition with immobilised ligand | 1 µM | 100 | COc1cnc(Nc2cccc(S(N)(=O)=O)c2)nc1N1CCN(c2ccccc2)C(=O)C1
binding | competition with immobilised ligand | 1 µM | 100 | C=CC(=O)N1CCC(C(=O)NCC(=O)N2CCN(c3nc(-c4cnc(N)nc4C(F)F)nc(N4CCOCC4)n3)CC2)CC1
cell-free assay | competition with immobilised ligand | 1 µM | 96 | CS(=O)(=O)NCC[C@H](NC(=O)c1cncc2c1cnn2-c1ccc(F)cc1)c1ccnc(S(C)(=O)=O)c1
binding | competition with immobilised ligand | 1 µM | 26 | Cc1cnc(Nc2ccc(C(=O)N3CCC(N4CCCC4)CC3)cc2)nc1-c1cc2ccccc2s1
binding | – | 1 µM | 89 | CC1CCCN1c1nccc(-c2cnn3ncccc23)n1 (stereo not drawn)
binding | competition with immobilised ligand | 1 µM | 97 | Nc1ncc2c(n1)-c1c([nH]c3ccc(C#CC4CC4)cc13)CCCC2
binding | competition with immobilised ligand | 1 µM | 100 | CNC(=O)[C@@H]1CC[C@@H](n2c(-c3ccc4cnccc4c3)nc3ccc(C(=O)NCc4cccc(C(N)=O)c4)cc32)C1
binding | – | 1 µM | 100 | Cc1cnn2ncc(-c3ccnc(N(C)C)n3)c2c1
cell-free assay | competition with immobilised ligand | 1 µM | 100 | O=C1NC(c2ccccn2)Sc2ccccc21 (stereo not drawn)
